Rows were chosen to be rich in hits. Some 5.9% of all compounds tested hit in one or more screens of this group.
hDAT+cocaine = changed hDAT dopamine uptake under cocaine IC80, either direction, primary screen, cocaine antagonist project, cell-based, LLC-PK1 hDAT, [14C]-dopamine uptake, MLSMR. Sodium-dependent dopamine transporter (Homo sapiens), Q01959. LLC-PK1 hDAT cells, [14C]-dopamine uptake with cocaine IC80; actives deviate in either direction. B-score at 10 µM. actives 1.3% (n = 110,000). AID 449768, 2010;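 active means Z score or B-score, a plate-position-corrected score, falls beyond the plate's 99.7% confidence bounds, in either direction; inactive means both scores lie inside the 99.7% bounds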;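 further: scored against the spread of the other compound wells on the same plate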
Cav3 T inh = Cav3.2 calcium influx blockers – cell-based, Fluo-4 calcium fluorescence, FDSS, MLSMR library, primary screen; actives 4% (n = 100,000); B-score at 10 µM; Voltage-dependent T-type calcium channel subunit alpha-1H (Homo sapiens), O95180; Cav3.2-expressing cells; stronger effect = lower value;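 active means single-dose well whose peak fluorescence ratio is a statistical outlier from its plate by either plate-standardised score or position-corrected B-score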
Target sequence (O95180 whole entry, looked up): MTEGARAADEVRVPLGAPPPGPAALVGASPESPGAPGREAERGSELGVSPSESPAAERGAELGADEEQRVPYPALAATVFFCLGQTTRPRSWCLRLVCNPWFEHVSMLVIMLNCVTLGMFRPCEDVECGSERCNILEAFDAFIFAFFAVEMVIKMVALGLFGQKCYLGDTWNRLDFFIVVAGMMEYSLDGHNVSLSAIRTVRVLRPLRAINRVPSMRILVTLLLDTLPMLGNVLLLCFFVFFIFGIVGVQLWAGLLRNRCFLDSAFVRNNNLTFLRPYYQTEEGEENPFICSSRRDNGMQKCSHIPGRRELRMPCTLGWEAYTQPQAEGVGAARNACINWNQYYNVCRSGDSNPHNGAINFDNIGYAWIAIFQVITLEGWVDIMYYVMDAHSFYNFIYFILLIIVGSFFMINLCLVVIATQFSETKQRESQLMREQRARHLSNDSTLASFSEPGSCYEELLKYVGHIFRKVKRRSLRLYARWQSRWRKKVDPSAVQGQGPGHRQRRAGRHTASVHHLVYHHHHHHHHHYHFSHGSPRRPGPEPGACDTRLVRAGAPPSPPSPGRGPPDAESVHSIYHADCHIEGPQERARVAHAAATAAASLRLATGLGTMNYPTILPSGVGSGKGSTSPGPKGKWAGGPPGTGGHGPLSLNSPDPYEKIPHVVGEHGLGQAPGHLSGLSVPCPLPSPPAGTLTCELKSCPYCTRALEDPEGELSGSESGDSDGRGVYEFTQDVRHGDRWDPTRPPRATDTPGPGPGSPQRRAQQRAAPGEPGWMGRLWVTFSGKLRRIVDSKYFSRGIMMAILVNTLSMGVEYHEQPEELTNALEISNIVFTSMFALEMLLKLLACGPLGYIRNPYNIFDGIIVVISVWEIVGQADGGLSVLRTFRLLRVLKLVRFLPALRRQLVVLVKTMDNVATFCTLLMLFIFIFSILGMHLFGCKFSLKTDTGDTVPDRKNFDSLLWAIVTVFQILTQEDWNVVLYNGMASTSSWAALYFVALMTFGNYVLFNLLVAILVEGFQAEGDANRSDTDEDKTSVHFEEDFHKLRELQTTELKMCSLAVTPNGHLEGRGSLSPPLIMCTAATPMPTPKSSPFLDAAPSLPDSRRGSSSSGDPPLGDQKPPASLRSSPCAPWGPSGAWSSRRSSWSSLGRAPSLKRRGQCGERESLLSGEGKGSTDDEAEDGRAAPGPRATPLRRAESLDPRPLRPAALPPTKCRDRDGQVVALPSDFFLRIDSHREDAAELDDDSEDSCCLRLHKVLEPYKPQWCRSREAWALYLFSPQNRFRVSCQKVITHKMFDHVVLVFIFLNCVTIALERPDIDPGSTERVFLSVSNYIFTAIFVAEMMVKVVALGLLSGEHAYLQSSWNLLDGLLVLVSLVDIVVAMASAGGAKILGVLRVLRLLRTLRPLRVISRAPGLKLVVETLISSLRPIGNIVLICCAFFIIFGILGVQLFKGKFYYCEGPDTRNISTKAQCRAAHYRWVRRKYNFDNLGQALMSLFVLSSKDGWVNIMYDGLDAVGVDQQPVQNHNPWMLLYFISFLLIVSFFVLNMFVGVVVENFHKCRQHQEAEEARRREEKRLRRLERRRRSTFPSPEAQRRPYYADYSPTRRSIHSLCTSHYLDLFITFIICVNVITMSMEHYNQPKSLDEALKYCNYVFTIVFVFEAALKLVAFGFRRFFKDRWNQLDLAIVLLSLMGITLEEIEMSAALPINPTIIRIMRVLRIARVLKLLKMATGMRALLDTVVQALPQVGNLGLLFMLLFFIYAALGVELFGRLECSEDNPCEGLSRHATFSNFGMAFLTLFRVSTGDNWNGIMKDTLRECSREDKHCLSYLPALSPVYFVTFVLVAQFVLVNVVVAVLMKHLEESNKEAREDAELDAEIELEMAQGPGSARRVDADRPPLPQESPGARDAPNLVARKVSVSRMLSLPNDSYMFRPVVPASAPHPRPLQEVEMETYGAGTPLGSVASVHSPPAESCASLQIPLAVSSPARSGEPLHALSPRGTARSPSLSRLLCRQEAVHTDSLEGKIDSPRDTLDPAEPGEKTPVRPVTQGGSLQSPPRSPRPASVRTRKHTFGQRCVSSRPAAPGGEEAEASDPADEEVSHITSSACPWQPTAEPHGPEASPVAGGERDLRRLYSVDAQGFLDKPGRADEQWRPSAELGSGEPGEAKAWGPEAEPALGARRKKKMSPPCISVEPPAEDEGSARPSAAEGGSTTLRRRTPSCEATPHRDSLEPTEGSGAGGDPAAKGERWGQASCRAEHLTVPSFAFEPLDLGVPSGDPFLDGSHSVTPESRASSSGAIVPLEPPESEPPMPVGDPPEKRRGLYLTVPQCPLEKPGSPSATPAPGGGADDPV
Phagocyt inh = inhibitors of macrophage phagocytosis, primary screen, imaging, J774A.1 cells, IgG beads; inhibition, % at 5 µM; AID 1029, 2008; J774A.1 macrophage IgG-bead phagocytosis; actives 0.07% (n = 110,000);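 active means inhibition above the mean of the plate negative controls plus 5 SD, cut at about 13% in these data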;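 further: phagocytic index as fraction of beads internalized from green versus red external bead signal; plate controls were DMSO negative control for no effect and cytochalasin-D positive control for full effect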
Rev-RRE block = HIV-1 Rev-RRE binding inhibitors, primary screen, biochemical, FRET, protein-RNA interaction; P05866; Rev peptide-RRE RNA binding; inhibition, % at 8 µM; actives 0.79% (n = 97,000); AID 704, 2007;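 active means inhibition above the screen-wide mean plus 3 SD, cut at about 35% in these data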;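 further: 0% = median DMSO wells and 100% = median Neomycin B control wells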
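Material: labelled RRE RNA duplex and labelled Rev peptide / Buffer or medium: HEPES pH 7.5 salt buffer with EDTA / Compound dosing: single point, 8 µM final nominal compound concentration / Benchmarks: DMSO low control, neomycin B high control / Timing: 5 min preincubation and 15 min binding, 25 °C / Technique: FRET fluorescence readout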
Measles CPE = compounds protecting cells from measles virus cytopathic effect, primary screen, measles RdRp inhibitor project, single point, MLSMR library, absorbance. Measles virus-infected cells, CPE protection. actives 1.5% (n = 140,000). protection (pct of control), % at 4 µM; in the data active means protection mostly above about 24%, no sharp cut-off; inactive means mostly below about 26%
Pyk2 oligo antag = antagonists of Pyk2 self-association, primary screen, Q293 cells, FERM NanoBiT luminescence, HTS. Protein-tyrosine kinase 2-beta (Homo sapiens), Q14289. stronger effect = lower value. z-score (the deposit names both 25 µM and 10 µM). actives 0.83% (n = 99,000);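 active means Z-score of -3 or lower, scaled per plate to the spread of control and sample wells; inactive means z-score above -3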;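 further: negative z-score means lost luminescence so less FERM oligomerization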
The depositor's hits bear a star; . = no result shown; + = active, no number; [ ] = dose if it differs, or a comment.

SMILES	hDAT+cocaine	Cav3 T inh	Phagocyt inh	Rev-RRE block	Measles CPE	Pyk2 oligo antag
CCOC(=O)Cc1csc(NC(=O)c2sc3nc4ccc(CC)cc4cc3c2N)n1	-1.18	0.0075	.	85.2*[fluorescence artefact?]	8.9	-0.4
CC(C)(C)NC(NC(=O)Cc1ccccc1)C(Cl)(Cl)Cl (configuration not stated)	1.21	-1.18	.	-1.5	41.3	-0.27
Cc1cn2c(nc(=O)c3cccnc32)s1	.	.	-1.8	.	11.0	.
O=C(CSc1nnc(-c2ccccc2Cl)o1)N1CCCCC1	1.37	-4.18*	0.0	.	5.7	.
CCOC(=O)CSc1nc2ccccc2n1CC(=O)N(C(C)C)C(C)C	1.23	1.24	-2.3	0.3	5.1	0.14
Nc1c(Cl)cc(-c2csc(N3CCCC3c3nc4cc(Cl)c(N5CCCCC5)cc4n3CCOCCO)n2)cc1Cl (configuration not stated)	-0.366	-0.626	.	.	.	.
CCOC(=O)C[C@H]1c2ccccc2S(=O)(=O)N1C1CC1	-0.138	0.554	.	.	.	.
CC(=O)OCc1c(C(F)(F)F)nn(C)c1Oc1cccc(C(F)(F)F)c1	0.0176	-4.22*	.	6.1	5.6	0.23
O=C(OCC(=O)N1N=C(c2ccc(Cl)cc2)CC1c1ccco1)c1ccccc1O (configuration not stated)	-1	-4.65*	4.3	13.8	0.8	-0.8
Cn1cc(C(=O)c2ccc(Cl)cc2Cl)cc1C(=O)O	.	.	3.7	1.3	6.6	0.2
O=C(CCCCn1c(=O)c2ccccc2n(CC(=O)NC2CCCC2)c1=O)NC1CCCC1	0.971	.	.	4.0	87.6*	0.28
Cc1ccc(C(=O)CSC2=C(C#N)C(c3ccco3)C3=C(CCCC3=O)N2)cc1 (configuration not stated)	-0.558	0.604	0.2	.	4.1	-0.32
COc1cccc(C2c3c(-c4ccccc4)n[nH]c3C(=O)N2c2ccc(C(=O)O)cc2)c1 (configuration not stated)	0.441	1.24	.	-4.5	13.8	1.07
COc1ccc(/C=N/NC(=S)NC2CCS(=O)(=O)C2)cc1 (configuration not stated)	.	.	0.5	.	4.6	.
Clc1ccc(Cn2ncc3c(NCc4ccccc4)ncnc32)cc1	0.0829	-6.86*	-1.2	17.3	7.6	-1.93
Cc1ccc(C(=O)NCCSC2CCCCC2)cc1S(=O)(=O)Nc1ccccc1	1.23	-3.84*	-1.4	9.8	7.7	-1.67
C=C(C)COc1ccc(-c2[nH]ncc2Oc2ccccc2OC)c(O)c1	0.00887	-1.22	-0.9	18.2	9.5	-3.62*
CCCNS(=O)(=O)c1ccc(OCC(=O)OC)cc1	-0.451	0.0452	-0.1	3.1	39.1*	1.43
Cc1occc1-c1nnc(SCC(=O)N2CCOCC2)n1Cc1ccco1	-0.471	-0.798	1.1	.	23.5	-0.27
Cc1[nH]c(=O)[nH]c(=O)c1NS(=O)(=O)c1ccccc1	.	.	-9.3	.	23.9	.
O=C(Nc1ccccc1)N1CCCC1	-0.153	0.47	0.3	7.2	9.6	-0.39
CCc1c(C)c(C#N)c2nc3ccccc3n2c1NCCN(C)C	0.66	2.38	2.4	9.0	8.4	0.21
CCC(C)(C)n1nnnc1CN1CCN(C(c2ccccc2)c2ccccc2)CC1	0.781	-3.42*	.	0.6	5.2	-1.44
Cc1ccc(S(=O)(=O)Cn2nnnc2CN2CCN(C(=O)c3ccco3)CC2)cc1	0.203	-0.517	-2.3	-7.7	13.0	0.31
CC(=O)Nc1ccccc1-c1nc2ccccc2nc1OCC(=O)c1ccc2ccccc2c1	-0.692	-1.36	1.8	3.4	16.3	-2.32
SMILES	hDAT+cocaine	Cav3 T inh	Phagocyt inh	Rev-RRE block	Measles CPE	Pyk2 oligo antag
COc1cc(COc2ccc3c(C)c(Cc4ccccc4)c(=O)oc3c2C)cc(OC)c1OC	-0.716	-2.63	.	1.9	28.4*	0.84
CC(=O)[C@@H]1[C@@H]2C(=O)N(Cc3ccccc3)C(=O)[C@@H]2C2c3ccccc3C=CN21 (some centres not stated)	0.339	-1.82	5.0	64.2*	5.9	-0.13
CCCOc1ccccc1N/C(=N/c1nc(C)cc(C)n1)NC(=O)COc1ccc(OC)cc1	0.715	-4.96*	2.4	0.9	5.3	-1.07
COC(=O)C1=C(C)NC(C)=C(C(=O)OCCN(C)Cc2ccccc2)C1c1cccc([N+](=O)[O-])c1 (configuration not stated)	2.1	-4.09*	.	.	4.7	.
COc1ccc(-c2oc(/N=C/N3CCOCC3)c(C#N)c2-c2ccc(OC)cc2)cc1	2	-3.88	0.0	-1.1	1.9	-3.57*
CNc1ccc(Br)cc(C(=O)/C=C/c2cccc(OC)c2)c1=O	0.0237	-0.812	.	53.0*	4.6	0.88
Cc1c(C(=O)NCC2COc3ccccc3O2)oc2ccc(S(=O)(=O)N3CCOCC3)cc12 (configuration not stated)	2	.	-0.4	6.5	2.0	-1.99
CCOC(=O)c1cccc(Nc2nc(-c3cccnc3)nc3ccccc23)c1	.	.	0.9	8.9	28.7*	-3.65*
COc1ccc(S(=O)(=O)N2CCN(CC(=O)Nc3ccc(F)c(F)c3)CC2)cc1	0.225	-4.93*	0.2	14.2	22.0	1.58
COc1ccc(Cl)cc1NC(=O)CN(c1ccccc1)S(=O)(=O)N(C)C	0.00332	-10.2*	-0.2	13.4	16.6	-2.96
O=C(NCc1ccccc1)N1CCN(c2ccccc2F)CC1	-0.0472	-0.876	-1.3	9.4	17.8	0.18
Cc1ccccc1OCc1nc2ccc(S(=O)(=O)N3CCOCC3)cc2[nH]1	0.106	0.124	0.6	1.4	17.1	-0.18
O=C(O)CSc1ncnc2c1oc1ccccc12	-0.498	0.902	7.3	6.3	27.3*	0.82
COc1cc(C(c2nnnn2C2CCCC2)N2CCc3ccccc3C2)ccc1O (configuration not stated)	0.6	-2.78	-0.4	4.1	10.2	0.2
CSc1ccccc1C(=O)N1CCOCC1	-0.449	-0.514	.	10.5	10.7	-0.24
CN1Cc2sc(N)c(C#N)c2CC1(C)C	0.0893	-1.53	2.4	76.8*	6.9	0.44
COc1ccc(/C(O)=C/C(=O)C(=O)Nc2c(C)n(C)n(-c3ccccc3)c2=O)cc1	0.0167	-0.0785	-5.2	-1.2	3.8	0.97
Nc1nn(S(=O)(=O)c2cccc3nsnc23)cc1-c1ccc(Br)cc1	1.58	-5.92*	-0.6	2.2	6.9	-0.67
CSc1nnc(C)c(/C=C/Nc2ccc(C)cc2)n1	-1.05	-1.88	0.5	109.5*[fluorescence artefact?]	11.1	0.98
COc1ccc2[nH]c(=O)c(CN(Cc3cccs3)Cc3nnnn3C(C)(C)C)cc2c1	2.49*	-2.97	-0.8	14.5	16.1	1.88
CC(C)/C=C1\CC/C(=C\c2ccc(N(C)C)cc2)C1=O	.	.	-5.8	.	23.8	.
CCCCCCOC(=O)C(C#N)c1nc2ccccc2nc1N1CCCCC1 (configuration not stated)	-0.437	-5.32*	0.1	18.0	17.3	-0.45
O=C(Nc1ccccc1Br)C1CCN(C(=O)Cc2ccccc2)CC1	.	.	-0.8	.	13.0	.
O=C(O)c1cccnc1SCC(=O)N1CCCCCC1	-2.18	0.537	-0.6	2.8	0.7	-0.07

Compound activity from PubChem BioAssay.
